In ChEMBL document CHEMBL4371053, “A novel tetrazole analogue of resveratrol is a potent anticancer agent” (Bioorg Med Chem Lett, 2019):
Activity calls are given as the source filed them. No cut-off for these calls is given here.

Experiments:
NCI-H460 [1] = test: Growth inhibition of human NCI-H460 cells at 10 uM after 48 hrs by sulforhodamine B assay relative to control; type: functional; conditions: NCI-H460, 48 h, values are per cent of control
In short: (§1)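 NCI-60 single-dose screen. Cells exposed to 10⁻⁵ M or to vehicle for 48 h. Growth measured by sulforhodamine B optical density before and after exposure. Reported as percent growth relative to vehicle control and to time-zero cell number; negative values indicate cell kill.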

SF-539 = test: Growth inhibition of human SF539 cells at 10 uM after 48 hrs by sulforhodamine B assay relative to control; type: functional; conditions: SF-539, 48 h, values are per cent of control; in short: as §1
A549 = test: Growth inhibition of human A549/ATCC cells incubated for 48 hrs by sulforhodamine B assay; type: functional; conditions: A549, 48 h
In short: (§2)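 NCI-60 five-dose study at 10⁻⁴, 10⁻⁵, 10⁻⁶, 10⁻⁷ and 10⁻⁸ M, 48 h incubation. Growth determined from sulforhodamine B optical density before and after exposure, relative to vehicle control and time-zero counts. GI₅₀ is the molar concentration giving 50% growth inhibition.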

NCI-H522 = test: Growth inhibition of human NCI-H522 cells incubated for 48 hrs by sulforhodamine B assay; type: functional; conditions: NCI-H522, 48 h; in short: as §2
HT-29 = test: Growth inhibition of human HT-29 cells incubated for 48 hrs by sulforhodamine B assay; type: functional; conditions: HT-29, 48 h; in short: as §2
KM12 = test: Growth inhibition of human KM12 cells incubated for 48 hrs by sulforhodamine B assay; type: functional; conditions: KM12, 48 h; in short: as §2
SW-620 = test: Growth inhibition of human SW620 cells incubated for 48 hrs by sulforhodamine B assay; type: functional; conditions: SW-620, 48 h
In short: (§3)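 NCI-60 screen run per Rubinstein protocol. Sulforhodamine B optical density was read before and after 48 h exposure to compound or vehicle. The single-dose pass at 10⁻⁵ M reported percent growth relative to vehicle control and time-zero cell number. The five-dose follow-up used 10⁻⁴ to 10⁻⁸ M, giving GI₅₀ as the molar concentration causing 50% growth inhibition.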

SNB-75 = test: Growth inhibition of human SNB75 cells incubated for 48 hrs by sulforhodamine B assay; type: functional; conditions: SNB-75, 48 h; in short: as §3
SK-MEL-5 = test: Growth inhibition of human SK-MEL-5 cells incubated for 48 hrs by sulforhodamine B assay; type: functional; conditions: SK-MEL-5, 48 h; in short: as §3
NCI/ADR-RES = test: Growth inhibition of human NCI/ADR-RES cells incubated for 48 hrs by sulforhodamine B assay; type: functional; in short: as §2
786-0 = test: Growth inhibition of human 786-0 cells incubated for 48 hrs by sulforhodamine B assay; type: functional; conditions: 786-0, 48 h; in short: as §2
A498 = test: Growth inhibition of human A498 cells incubated for 48 hrs by sulforhodamine B assay; type: functional; conditions: A498, 48 h; in short: as §2
ACHN = test: Growth inhibition of human ACHN cells incubated for 48 hrs by sulforhodamine B assay; type: functional; in short: as §2
MCF7 = test: Growth inhibition of human MCF7 cells incubated for 48 hrs by sulforhodamine B assay; type: functional; conditions: MCF7, 48 h; in short: as §2
MDA-MB-231 = test: Growth inhibition of human MDA-MB-231 cells incubated for 48 hrs by sulforhodamine B assay; type: functional; conditions: MDA-MB-231, 48 h; in short: as §2
Hs-578T = test: Growth inhibition of human Hs578T cells incubated for 48 hrs by sulforhodamine B assay; type: functional; in short: as §2
MDA-MB-468 = test: Growth inhibition of human MDA-MB-468 cells incubated for 48 hrs by sulforhodamine B assay; type: functional; conditions: MDA-MB-468, 48 h; in short: as §2
Tubulin (Homo sapiens) = Tubulin (Homo sapiens) (UniProt P68371+Q9H4B7+P0DPH7+P68366+Q13509+Q71U36+P04350+Q3ZCM7+P07437+P68363+Q9BQE3+Q6PEY2+Q13885+Q9BVA1+Q9BUF5); test: Inhibition of tubulin (unknown origin) polymerization at 2 uM by immunoblot analysis; type: protein-complex assay
In short: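 Cell-based assay. Cells were treated with compound at 1.0 and 2.0 μM. Polymerized tubulin (pellet) was separated from unpolymerized tubulin (supernatant), and both fractions were immunoblotted with anti-tubulin antibody.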

EKVX = test: Growth inhibition of human EKVX cells incubated for 48 hrs by sulforhodamine B assay; type: functional
In short: (§4)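 NCI-60 screen: cells were exposed for 48 h to compound or vehicle, and growth was read as sulforhodamine B optical density before and after exposure. In the single-dose test at 10⁻⁵ M, percent growth was taken relative to vehicle control and time-zero cell number. In the five-dose test (10⁻⁴ to 10⁻⁸ M), GI₅₀ was the molar concentration causing 50% growth inhibition.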

NCI-H226 = test: Growth inhibition of human NCI-H226 cells incubated for 48 hrs by sulforhodamine B assay; type: functional; conditions: NCI-H226, 48 h; in short: as §4
NCI-H322M = test: Growth inhibition of human NCI-H322M cells incubated for 48 hrs by sulforhodamine B assay; type: functional; in short: as §4
NCI-H460 [2] = test: Growth inhibition of human NCI-H460 cells incubated for 48 hrs by sulforhodamine B assay; type: functional; conditions: NCI-H460, 48 h; in short: as §4
Malme-3M = test: Growth inhibition of human MALME-3M cells incubated for 48 hrs by sulforhodamine B assay; type: functional; in short: as §4
UACC-257 = test: Growth inhibition of human UACC257 cells incubated for 48 hrs by sulforhodamine B assay; type: functional; conditions: UACC-257, 48 h; in short: as §4
OVCAR-5 = test: Growth inhibition of human OVCAR5 cells incubated for 48 hrs by sulforhodamine B assay; type: functional; conditions: OVCAR-5, 48 h; in short: as §4
OVCAR-8 = test: Growth inhibition of human OVCAR8 cells incubated for 48 hrs by sulforhodamine B assay; type: functional; conditions: OVCAR-8, 48 h; in short: as §4
CAKI-1 = test: Growth inhibition of human Caki1 cells incubated for 48 hrs by sulforhodamine B assay; type: functional; conditions: CAKI-1, 48 h; in short: as §4
SN12C = test: Growth inhibition of human SN12C cells incubated for 48 hrs by sulforhodamine B assay; type: functional; in short: as §4
TK-10 = test: Growth inhibition of human TK10 cells incubated for 48 hrs by sulforhodamine B assay; type: functional; conditions: TK-10, 48 h; in short: as §4
BT-549 = test: Growth inhibition of human BT549 cells incubated for 48 hrs by sulforhodamine B assay; type: functional; conditions: BT-549, 48 h; in short: as §4
T47D = test: Growth inhibition of human T47D cells incubated for 48 hrs by sulforhodamine B assay; type: functional; in short: as §4

Row | SMILES | growth, % of control at 10 µM (NCI-H460 [1]) [%] | GI50 (A549) [µM] | GI50 (NCI-H522) [µM] | GI50 (HT-29) [µM] | GI50 (KM12) [µM] | GI50 (SW-620) [µM] | GI50 (SNB-75) [µM] | GI50 (SK-MEL-5) [µM] | GI50 (NCI/ADR-RES) [µM] | GI50 (786-0) [µM] | GI50 (ACHN) [µM] | GI50 (MCF7) [µM] | GI50 (MDA-MB-231) [µM] | GI50 (Hs-578T) [µM] | GI50 (MDA-MB-468) [µM] | inhibition (Tubulin (Homo sapiens)) | other results
1 | COc1ccc(/C=C(/c2cc(OC)c(OC)c(OC)c2)c2nnn[nH]2)cc1O | 2.67 | < 0.01 | < 0.01 | 2.2 | < 0.01 | < 0.01 | < 0.01 | < 0.01 | < 0.01 | < 0.01 | < 0.01 | < 0.01 | < 0.01 | < 0.01 | < 0.01 | Active | growth, % of control at 10 µM (SF-539): -1.97%; GI50 (A498): < 0.01 µM
2 | COc1ccc(/C(=C/c2ccc3ccccc3c2)c2nnn[nH]2)cc1OC | 14.1 | 3.8 | 1.14 | 2.69 | 2.79 | 1.36 | 2.51 | 4.68 | 1.03 | 5.72 | 11.3 | 4.12 | 12.5 | 2.23 | 21.5 | inactive | GI50 (EKVX): 18.2 µM; GI50 (NCI-H226): > 100 µM; GI50 (NCI-H322M): 6.88 µM; GI50 (NCI-H460 [2]): 2.81 µM; GI50 (Malme-3M): 3.08 µM; GI50 (UACC-257): 56.6 µM; GI50 (OVCAR-5): 6.08 µM; GI50 (OVCAR-8): 7.1 µM; GI50 (CAKI-1): 2.24 µM; GI50 (SN12C): 9.97 µM; GI50 (TK-10): 18.5 µM; GI50 (BT-549): 10.9 µM; GI50 (T47D): 28.2 µM
